# PubChem BioAssay
# The source made the active and inactive calls.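 Rule for the calls, unless noted: active = visually confirmed hit in the image check and inhibition above 20%; inconclusive = visually confirmed hit but inhibition not above 20%; inactive = no visual hit in the image check.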
# Key:
# [1] = inhibitors of TNFa-induced NFkB p65 translocation, primary screen, imaging, HUVEC, MLSMR starter and 10KST1 sets (AID 438;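 active = inhibition above 20% together with a positive visual image hit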;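 note: compound added about 3h40 before a 20 min TNFalpha stimulation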;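 for inhibition: signal is the nuclear over cytoplasmic p65 intensity ratio per well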); details: HUVEC TNFa-induced p65 nuclear translocation; cell count: measured here: nuclei count (cytotoxicity indicator), at 2.08 µM; inhibition: at 2 µM, stronger effect = higher value, 0% TNFa-plus-vehicle, 100% no-TNFa wells
# [2] = inhibitors of mutant huntingtin aggregation, primary screen, imaging, exon1htt(103Q)mCFP cells, high-content imaging (AID 483;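 active = visual image review flags a hit and inhibition of aggregation exceeds 20%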;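 note: compound exposure lasted 3 days before fixation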;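 for nuclei count: percent of the per-plate median nuclei count of sample wells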); details: exon1htt(103Q)mCFP cell line, aggregate imaging, at 2 µM; inhibition of aggregation: stronger effect = higher value; nuclei count: measured here: cell count, toxicity
# [3] = inhibitors of E-selectin induction by TNFa, primary screen, imaging, HUVEC, immunofluorescence, MLSMR starter and 10KST1 sets (AID 487); details: HUVEC TNFalpha-induced E-selectin immunofluorescence imaging, at 2 µM; inhibition: stronger effect = higher value; nuclei count: measured here: cell number, toxicity;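 for inhibition: signal is fraction of cell area covered by stained E-selectin grains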;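 for nuclei count: 100% = median nuclei count of all wells on the same plate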
# [4] = target: Voltage-gated potassium channel subunit beta-2 (Rattus norvegicus) (UniProt P62483); assay: KvBeta enzyme negative modulators, primary screen, biochemical, NADPH fluorescence (AID 622;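 active = fluorescence slope higher than the sample average by over 3 SD, cut at about -0.22 in these data, passing the limit was not always enough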;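 note: slope of raw intensity against log time taken from 70 to 1610 s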); details: recombinant KvBeta, 4-cyanobenzaldehyde reduction, at 10 µM, stronger effect = higher value
# [5] = target: Voltage-gated potassium channel subunit beta-2 (Rattus norvegicus) (UniProt P62483); assay: KvBeta positive modulators, primary screen, biochemical, NADPH fluorescence (AID 623;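 active = NADPH fluorescence slope more negative than the mean of all samples by about 3 SD, 99.7% confidence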;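 note: fluorescence intensity change per second fitted from 20 to 320 s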); details: Recombinant KvBeta, NADPH fluorescence decrease slope, 10 min; at 10 µM; stronger effect = lower value
# [6] = target: Muscarinic acetylcholine receptor M4 (Homo sapiens) (UniProt P08173); assay: compounds altering M4/GIRK thallium flux, either direction, primary screen, M4 allosteric agonist project, cell-based, HEK293 M4/GIRK, BTC-AM (AID 625;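 active = fluorescence slope after compound addition differing from the mean of all tested samples at 99.7% confidence, mostly higher but some lower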;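 note: thallium influx through GIRK channels coupled to M4 in HEK293 cells with BTC-AM dye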); details: at 10 µM, actives lie on both sides
# Procedure, shortened: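 Assay system: HEK293 cells with M4 receptor and GIRK channels / Controls: carbachol and DMSO controls / Schedule: 1 h dye loading, 2 min kinetic read / Technique: kinetic fluorescence with BTC-AM dye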
# [7] = inhibitors of Sendai virus-induced IRF3 signaling, primary screen, TLR/RLR signaling modifier project, cell-based, Sendai virus stimulus, luciferase, 10K MLSCN set (AID 602276;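 active = inhibition at or above 50% at 10 µM; inactive = inhibition below 50%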;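 note: firefly luciferase from ISG56 promoter only with Renilla not read in this screen; 0% = Sendai virus plus DMSO and 100% = medium plus DMSO without virus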); details: HEK293 RL24 IRF3 luciferase reporter, at 10 µM, stronger effect = higher value
# [8] = inhibitors of poly I:C-induced TLR3 signaling, primary screen, cell-based, poly I:C stimulus, luciferase, 10K MLSCN set (AID 602277;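 active = inhibition of the reporter signal at or above 50%; inactive = inhibition below 50%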); details: HEK293-TLR3 RL24 IRF3 luciferase reporter, at 10 µM, stronger effect = higher value
# Sequence of Muscarinic acetylcholine receptor M4 (Homo sapiens) (P08173 whole entry, looked up): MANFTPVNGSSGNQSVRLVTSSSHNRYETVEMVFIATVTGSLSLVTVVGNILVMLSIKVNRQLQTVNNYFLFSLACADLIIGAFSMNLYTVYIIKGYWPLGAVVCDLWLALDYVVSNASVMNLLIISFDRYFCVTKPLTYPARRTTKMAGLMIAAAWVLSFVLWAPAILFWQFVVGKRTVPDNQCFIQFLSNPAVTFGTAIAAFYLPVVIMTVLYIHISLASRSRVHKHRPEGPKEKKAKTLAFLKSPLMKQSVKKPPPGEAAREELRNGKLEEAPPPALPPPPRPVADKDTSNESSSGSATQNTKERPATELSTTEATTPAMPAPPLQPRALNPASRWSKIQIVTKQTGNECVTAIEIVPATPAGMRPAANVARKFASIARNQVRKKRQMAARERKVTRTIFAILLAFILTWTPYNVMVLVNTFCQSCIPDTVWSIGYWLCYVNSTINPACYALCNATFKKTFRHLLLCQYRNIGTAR
# Sequence of Voltage-gated potassium channel subunit beta-2 (Rattus norvegicus) (P62483 whole entry, looked up): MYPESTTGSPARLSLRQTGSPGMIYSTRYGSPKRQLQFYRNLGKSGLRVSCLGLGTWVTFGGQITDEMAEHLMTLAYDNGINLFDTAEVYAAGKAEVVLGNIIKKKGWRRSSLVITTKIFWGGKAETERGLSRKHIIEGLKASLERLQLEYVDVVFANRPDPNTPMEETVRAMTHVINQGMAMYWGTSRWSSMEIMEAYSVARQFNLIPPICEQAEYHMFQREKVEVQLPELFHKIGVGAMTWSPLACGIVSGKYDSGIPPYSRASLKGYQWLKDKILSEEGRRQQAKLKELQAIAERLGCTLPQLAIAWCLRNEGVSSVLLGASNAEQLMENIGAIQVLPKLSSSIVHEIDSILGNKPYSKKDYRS
Compound,cell count [1],inhibition [1],inhibition of aggregation [2],nuclei count [2] [%],inhibition [3],nuclei count [3] [%],fluorescence slope [4],NADPH fluorescence slope [5],fluorescence slope [6],inhibition [7],inhibition [8]
COc1ccc(N2CCN(C(=O)CSc3nnc4n3C(C)(C)Cc3ccccc3-4)CC2)cc1,548,7.7% (inactive),-9.9% (inactive),104,-14.4% (inactive),104,-0.572 (inactive),-3.1e-05 (inactive),0.00723 (inactive),4.92% (inactive),-6.84% (inactive)
CN1CCN(CCCNC(=O)C2CC(=O)N(C3CCCCC3)C2)CC1 (centres undefined),259,-1.7% (inactive),2.4% (inactive),98,15.5% (inactive),89.4,-0.548 (inactive),-4.3e-05 (inactive),0.00645 (inactive),14.4% (inactive),13.7% (inactive)
C=CCC(NCc1ccco1)c1ccc(OC)cc1OC (centres undefined),697,7.5% (inactive),4.4% (inactive),110,-94.5% (inactive),108,-0.597 (inactive),2.3e-05 (inactive),0.00584 (inactive),12.6% (inactive),18.9% (inactive)
O=C(Cn1c(=O)[nH]n(-c2ccccc2)c1=O)N1CCCc2ccccc21,328,0% (inactive),-15.3% (inactive),117,-87.1% (inactive),118,-0.387 (inactive),-5.1e-05 (inactive),0.00957 (inactive),14.4% (inactive),25.6% (inactive)
COCCSc1ccccc1C(=O)Nc1cc(C)on1,587,3.3% (inactive),-4.3% (inactive),92.3,22.8% (inactive),90.6,-0.568 (inactive),-2.5e-05 (inactive),0.00516 (inactive),14.3% (inactive),20.9% (inactive)
Cc1ccc2c(c1C)NC(C)CC2C (centres undefined),553,9.8% (inactive),5.9% (inactive),101,35.5% (inactive),100,-0.604 (inactive),-2.8e-05 (inactive),0.0052 (inactive),11.1% (inactive),13.6% (inactive)
COC(=O)c1sc(S(=O)(=O)Nc2ccc3cn[nH]c3c2)c(C(=O)OC)c1C,392,1% (inactive),23.4% (inactive),80,-83.8% (inactive),100,-0.533 (inactive),5.3e-06 (inactive),0.0043 (inactive),13.4% (inactive),31.2% (inactive)
CCCCCCNS(=O)(=O)c1ccc(Cl)s1,579,9.2% (inactive),-1.2% (inactive),102,-52.4% (inactive),89.1,-0.492 (inactive),0.000132 (inactive),0.00433 (inactive),19.6% (inactive),22.4% (inactive)
O=C(NCc1ccco1)C1CCN(C(=O)c2cc3sccc3n2Cc2ccc(F)cc2)CC1,571,-16.7% (inactive),-0.6% (inactive),122,-27.8% (inactive),101,-0.381 (inactive),-4.5e-05 (inactive),0.00956 (inactive),17.8% (inactive),27.2% (inactive)
Cc1ccc(NCc2nnc(SCC(=O)NCc3ccco3)n2CC2CCCO2)cc1Cl (centres undefined),331,-11.8% (inactive),13.3% (inactive),80.1,4.6% (inactive),106,-0.505 (inactive),2.3e-05 (inactive),0.00472 (inactive),-1.38% (inactive),-3.61% (inactive)
O=C1c2ccccc2-c2nc3ncnn3c(-c3ccccc3)c21,377,-7.8% (inactive),-4.5% (inactive),83.8,-6.8% (inactive),107,-0.432 (inactive),-0.000383 (inactive),0.00449 (inactive),-11.4% (inactive),1.41% (inactive)
O=C(NCC1CCCO1)C1CC(c2ccc(Cl)c(Cl)c2)=NO1 (centres undefined),838,-0.7% (inactive),4.4% (inactive),103,-247% (inactive),132,-0.472 (inactive),-3.1e-05 (inactive),0.00536 (inactive),3.78% (inactive),-3.62% (inactive)
COc1cc(NS(=O)(=O)c2cccc3nsnc23)c(C(=O)O)cc1OC,296,-6% (inactive),-7.8% (inactive),95.9,5.3% (inactive),136,-0.575 (inactive),-4.3e-05 (inactive),0.00636 (inactive),14.8% (inactive),17.5% (inactive)
CCC(c1nnnn1CCOC)N(Cc1ccc(C)cc1)Cc1cc2cc(OC)ccc2[nH]c1=O (centres undefined),519,1.9% (inactive),11.8% (inactive),99.2,-127% (inactive),134,-0.565 (inactive),-5.3e-05 (inactive),0.00576 (inactive),19% (inactive),27.8% (inactive)
CCOC(=O)c1nnn(CC(=O)Nc2cccc(OC)c2)c1C(=O)OCC,395,8% (inactive),20.4% (inactive),89,-10.7% (inactive),106,-0.416 (inactive),-3.9e-05 (inactive),0.00731 (inactive),9.94% (inactive),14.1% (inactive)
Cc1ccc2nc(SC(C)C(=O)N3CCCC3)[nH]c2c1 (centres undefined),467,0% (inactive),9.4% (inactive),75.7,-59.3% (inactive),112,-0.478 (inactive),6e-05 (inactive),0.00661 (inactive),-21.2% (inactive),-39.7% (inactive)
Cc1ccc(S(=O)(=O)NCC2CCC(C(=O)NCCCN3CCOCC3)CC2)cc1 (centres undefined),305,1.9% (inactive),26.8% (inactive),80.7,-24.4% (inactive),112,-0.564 (inactive),-0.000104 (inactive),0.00513 (inactive),13% (inactive),22.2% (inactive)
O=C(CS(=O)(=O)Cc1ccccc1)Nc1nc2ccccc2s1,425,-4% (inactive),8.1% (inactive),82.8,13.1% (inactive),97,-0.487 (inactive),-3.1e-05 (inactive),0.00544 (inactive),10.2% (inactive),23.6% (inactive)
O=C(CSc1nnc2scc(-c3ccccc3)n12)N1CCN(Cc2ccccc2)CC1,703,-24.5% (inactive),6.5% (inactive),110,19.1% (inactive),91.4,-0.5 (inactive),2.7e-06 (inactive),0.00675 (inactive),6.37% (inactive),7.98% (inactive)
